Bioassay records as filed in PubChem BioAssay.
KCNQ1 act = potentiators or activators of KCNQ1 channel, primary screen, cell-based, thallium flux, high-throughput; Potassium voltage-gated channel subfamily KQT member 1 (Homo sapiens), P51787; CHO-K1 KCNQ1, thallium flux FluxOR fluorescence; stronger effect = higher value; B-score at 10 µM; hit rate 0.35% among 310,000; AID 2648, 2010;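 active means fluorescence ratio B-score, a plate-corrected score, at least three library SD, with initial intensity B-score within 5 SD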
Target sequence (P51787 whole entry, looked up): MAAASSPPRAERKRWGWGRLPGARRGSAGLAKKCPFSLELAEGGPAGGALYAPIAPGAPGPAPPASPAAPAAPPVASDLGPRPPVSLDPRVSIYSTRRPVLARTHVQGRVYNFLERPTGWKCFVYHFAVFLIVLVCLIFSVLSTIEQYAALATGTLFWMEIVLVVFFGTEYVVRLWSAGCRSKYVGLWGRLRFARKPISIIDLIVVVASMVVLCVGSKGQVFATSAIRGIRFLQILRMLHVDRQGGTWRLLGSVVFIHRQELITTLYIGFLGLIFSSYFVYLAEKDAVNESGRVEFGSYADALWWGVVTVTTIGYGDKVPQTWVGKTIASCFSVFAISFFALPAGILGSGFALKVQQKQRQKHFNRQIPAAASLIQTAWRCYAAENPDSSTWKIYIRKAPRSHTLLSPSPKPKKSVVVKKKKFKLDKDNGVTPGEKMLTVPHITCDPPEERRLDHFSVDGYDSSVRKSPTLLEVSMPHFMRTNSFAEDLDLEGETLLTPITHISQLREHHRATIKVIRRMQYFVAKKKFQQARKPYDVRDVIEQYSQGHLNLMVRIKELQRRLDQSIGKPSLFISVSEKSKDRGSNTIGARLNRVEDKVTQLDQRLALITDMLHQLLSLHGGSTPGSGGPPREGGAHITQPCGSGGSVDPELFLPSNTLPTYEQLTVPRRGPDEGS
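System: CHO-K1 cells stably expressing KCNQ1 / Medium: assay buffer for compound exposure, DMSO matched across wells / Reagent: thallium- and potassium-containing depolarizing buffer / Compound: one concentration, matched DMSO / Incubation: 20 min compound pretreatment at room temperature / Measured by: kinetic FluxOR fluorescence, 10 s baseline plus 110 s post-stimulus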
Kir21 block = inhibitors of mouse Kir2.1 inward-rectifier potassium channel. Inward rectifier potassium channel 2 (Mus musculus), P35561. HEK293-Kir2.1, FluxOR thallium flux fluorescence; stronger effect = lower value. B-score at 10 µM. hit rate 0.85% among 310,000;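 active means fluorescence ratio B-score at or below minus 3 SD of library scores, with starting-brightness B-score within 2 SD, cut at about -4.2 in these data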;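 further: channel flux triggered by added potassium and thallium sulfate stimulus; B-score of peak minus minimum fluorescence over baseline after thallium stimulus; more negative B-score means stronger Kir2.1 block with less thallium influx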
KCNK3 inh = human KCNK3 channel inhibitors, primary screen, CHO cells, FluxOR thallium flux, B-score. FluxOR fluorescence; stronger effect = lower value. hit rate 0.84% among 340,000. B-score at 10 µM;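 active means B-score under library mean minus 4 SD, starting fluorescence ratio at most library mean plus 5 SD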;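 further: more negative B-score means stronger inhibition of thallium flux through KCNK3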
hERG rescue = hERG rescue from dofetilide block, primary screen, cell-based, CHO-hERG, FluxOR thallium flux, dofetilide IC70; activation (rescue from dofetilide block), less the hit threshold, % at 10 µM; dofetilide IC70 present; hit rate 0.51% among 310,000; Voltage-gated inwardly rectifying potassium channel KCNH2 (Homo sapiens), Q12809;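 active means activation above the mean of controls blocked by dofetilide plus 5 SD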;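 further: thallium influx through hERG after potassium depolarization seen as dye fluorescence rise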
KCNQ1 inh = inhibitors of human KCNQ1 channel, primary screen, cell-based, thallium flux, high-throughput | CHO-K1 KCNQ1, FluxOR thallium flux fluorescence; stronger effect = higher value | B-score at 10 µM | AID 2642, 2010 | hit rate 1.3% among 310,000;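 active means compounds whose thallium flux B-score, printed positive for inhibition, exceeds three library SD while starting fluorescence stays within three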;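 further: channel opened by potassium depolarization with thallium stimulus after 20 min compound exposure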
KCNK9 inh = KCNK9 potassium channel inhibitors, primary screen, HEK293 cells, thallium flux. hit rate 1.2% among 310,000. Potassium channel subfamily K member 9 (Homo sapiens), Q9NPC2. FluxOR thallium flux fluorescence; stronger effect = lower value. AID 488922, 2010. B-score at 10 µM;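 active means ratio B-score over 3 SD below the library mean, with starting fluorescence within 5 SD of its mean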;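 further: negative B-score means less thallium flux so channel inhibition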
* = called active by the depositor; i = inactive; nt = no result shown. In the library only some 3.7% were active in any assay of this set; here they are far more common.

SMILES	KCNQ1 act	Kir21 block	KCNK3 inh	hERG rescue	KCNQ1 inh	KCNK9 inh
CC1=C(C#N)C(=O)N(C2CCS(=O)(=O)C2)C(=O)/C1=C\c1ccc(C)o1 (stereo unspecified)	i	-8.9	nt	-20	7*	-6.9*
Fc1ccc(CNC(=S)NC2CCCCCC2)cc1	i	-0.99	i	-8	i	i
CC(=O)N1c2ccc(N=Cc3cc(Br)cc(Br)c3O)cc2CC1C (stereo unspecified)	8*	0.26	nt	3	i	i
COc1cccc(CNC(=O)c2cc3oc4ccccc4c3n2C)c1OC	i	1.1	i	-6	i	i
Cc1ccc(NS(=O)(=O)c2ccc3[nH]c(=O)sc3c2)cc1	i	-1.7	i	-7	i	i
CCN(C(=O)COc1ccc(N(C)S(=O)(=O)c2ccc(NC(C)=O)cc2)cc1)C1CCCCC1	nt	nt	-8.7*	nt	nt	nt
CCN1CCN(c2nc3c(C)cccn3c(=O)c2/C=C(\C#N)C(=O)NCCOC)CC1	i	-0.01	i	-1	i	i
CC(=O)Oc1c(-c2ccc(Br)o2)oc2ccccc2c1=O	113*	-0.31	i	40*	i	i
CCc1ccc2[nH]c(O)c(N=Nc3nc(-c4ccccc4)cs3)c2c1	10*	0.36	i	7.2*	i	i
CC(=O)Nc1ccc(Nc2cc(C)c3ccccc3n2)cc1	i	-1.1	i	-4	i	i
Cc1cccc(/C=C/C(=O)c2ccc([N+](=O)[O-])o2)c1	i	-1.2	i	-17	8*	i
CC(C)(CN1CCN(Cc2ccccc2)CC1)NS(=O)(=O)c1ccccc1	i	-2	i	-9	i	i
O=C(Cc1cccs1)Nc1nc(-c2ccc(F)c(F)c2)cs1	i	0.5	i	-6	i	i
COc1ccc(-c2csc(NC(=O)c3ccc(S(=O)(=O)N4CCc5ccccc5C4)cc3)n2)cc1	i	-0.27	i	-15	i	i
Cc1cccn2c(=O)c(/C=C(\C#N)C(=O)NCc3ccco3)c(N3CCCCC3)nc12	i	0.7	i	-13	i	i
O=C(CN1CCCc2ccccc21)NCCc1ccc(F)cc1	i	-6.5*	i	-12	i	i
CN(C)Cc1ccccc1Sc1cccc2ccccc12	i	-5.3*	i	-8	i	i
CNC(=O)c1c(NC(=O)CCS(=O)(=O)c2ccc(C)cc2)sc(C)c1C	i	-3.1	i	0	i	i
COc1ccc(/C=C/c2cc(-c3ccc(C)cc3)o[n+]2C)cc1	i	-0.48	i	-28	9*	i
COc1cccc(CNS(=O)(=O)c2cc3c(cc2Cl)NC(=O)CO3)c1	i	-0.93	i	-4	i	i
Cn1c(SCC(=O)NCc2ccccc2)ncc(C(=O)Nc2ccccc2)c1=O	i	-0.5	i	-4	i	i
Cc1ccc(SCC(=O)OCC(=O)N2CCN(C(=O)c3ccco3)CC2)c(C)c1	i	2.8	i	-8	i	i
CS/C(=N\S(=O)(=O)c1ccc(Cl)cc1)c1ccccc1	i	-5.3*	i	-3	i	i
Cn1nc(-c2ccc(N3CCOCC3)c(NS(=O)(=O)c3ccc(Cl)cc3)c2)c2ccccc2c1=O	nt	nt	-10*	nt	nt	nt
Clc1ccc(OCc2cc(-c3ccccc3)no2)c(Cl)c1	i	1.8	i	0	i	-7.4*
SMILES	KCNQ1 act	Kir21 block	KCNK3 inh	hERG rescue	KCNQ1 inh	KCNK9 inh
CCN(Cc1ccccc1)S(=O)(=O)c1ccc(C(=O)N(CCCN(C)C)c2nc3ccc(F)cc3s2)cc1	i	-0.53	i	-26	i	i
COC(=O)Cn1cnc2c(nnn2-c2cccc(OC)c2)c1=O	i	-0.01	i	2	i	i
COc1ccc(NC(=O)C(=O)NNC(=O)COc2ccc(Cl)cc2)c(OC)c1	69*	0.06	i	16*	i	i
Cc1ccc(NC(=O)CSc2nnnn2C2CC2)cc1S(=O)(=O)N1CCOCC1	nt	nt	i	nt	nt	nt
CCCCn1c(N)c(N(CC(C)C)C(=O)Cc2ccc(S(=O)(=O)N3CCOCC3)s2)c(=O)[nH]c1=O	nt	nt	i	nt	nt	nt
CCOc1cc(/C=N/NC(=O)c2ccccc2OCc2ccc(F)cc2)ccc1O	nt	nt	i	nt	nt	nt
COc1ccc(/C=C2\SC(=O)NC2=S)cc1OC	12*	-1.1	i	5.7*	i	i
CCCN1C=CC(=CC=C(C#N)C#N)C=C1	i	-5.8	i	-14	8*	i
O=C(C1CC(=O)N(c2ccccc2)C1)N1CCN(c2ccccc2F)CC1 (stereo unspecified)	i	1.7	i	-12	i	i
COc1cc(/C=C2/SC(=S)NC2=O)ccc1OS(=O)(=O)c1ccc(C)cc1	48*	-1.9	i	-12	i	i
CCN(CC(=O)Nc1c(F)cccc1F)C(=O)CSc1nc(C)cc(C)n1	i	1.1	i	-3	i	i
CN(C)S(=O)(=O)c1cccc(NC(=S)Nc2cc(Cl)cc(Cl)c2)c1	i	-2.4	i	-24	7*	i
S=c1[nH]c2ccc(Cl)cc2s1	69*	0.39	i	53*	i	i
S=C(N/N=C/c1ccccc1Cl)Nc1cccc(Cl)c1Cl	12*	-0.68	i	9.8*	i	i
CCc1cc(-c2n[nH]c(=S)n2C(C)c2ccccc2)cs1 (stereo unspecified)	i	-7.8*	i	-7	i	i
Cc1ccc(C(=O)CC(=O)c2ccc(C)cc2O)cc1	i	-1.8	i	11*	i	i
CCc1cc(=O)[nH]c(SCC(=O)N2CCC(Cc3ccccc3)CC2)n1	i	0.23	i	-15	i	i
O=C(Nc1ccccc1)c1nc2ccccc2s1	i	0.83	i	-10	i	i
COCCNC(=O)C(c1ccc(F)cc1)N(C(=O)CCC(=O)Nc1ccccn1)c1cccc(C)c1 (stereo unspecified)	i	-0.36	i	-13	i	i
